In one test the target is T1, Peptide deformylase (Staphylococcus aureus subsp. aureus Mu50, UniProt P68825).
T1 sequence (P68825 whole entry): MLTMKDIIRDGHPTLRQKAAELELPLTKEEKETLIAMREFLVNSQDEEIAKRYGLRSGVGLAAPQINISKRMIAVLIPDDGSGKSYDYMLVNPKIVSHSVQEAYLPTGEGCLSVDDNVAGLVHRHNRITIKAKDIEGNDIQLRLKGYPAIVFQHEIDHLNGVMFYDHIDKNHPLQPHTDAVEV
Briefly: Inhibition of Staphylococcus aureus peptide deformylase.

In another test the test system is Staphylococcus aureus. Briefly: Antibacterial activity against Staphylococcus aureus RN4220 after 18 hrs by microdilution method. The test is classed as functional. A digest of the protocol: (§1)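 Broth microdilution assay. The minimum restrictive concentration (MRC) was taken as the lowest concentration that reduced growth by at least 50%.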
Background: Dilution methods test growth across graded concentrations, often in twofold steps.

A further test relates to Bacillus subtilis. Briefly: Antibacterial activity against Bacillus subtilis KCTC 1021 after 18 hrs by microdilution method. Type of test: functional. The procedure, abridged:
as §1

A further test concerns Escherichia coli. Kind of test: Antibacterial activity against Escherichia coli KCTC 1924 after 18 hrs by microdilution method. The note with it: KCTC 1924, 18 h. Type of test: functional. The procedure, abridged:
as §1

In brackets after ≈: the same amount, converted by molar mass.

The IC50 is the point on the concentration scale where inhibition reaches its midpoint. A higher IC50 goes with weaker potency. For orientation: MIC means the lowest concentration found to suppress growth. Low readings indicate a more susceptible organism, high ones a less susceptible organism.

`C[C@@H]1CCC/C=C\C=C\[C@H](O)C[C@@H](O)C/C=C\C=C\[C@@H](O[C@H]2O[C@@H](CO)[C@H](O)[C@@H](O)[C@@H]2O)C/C=C/C=C\C(=O)O1` [MACROLACTIN Q] yielded an IC50 against Peptide deformylase of 12.1 µM. Also, the MRC in the test with Staphylococcus aureus and in the test with Bacillus subtilis was 100 µg/mL throughout. For the same compound, the MIC with Escherichia coli was 100 µg/mL (≈ 177 µM).
Take `C[C@@H]1CCC/C=C/C=C/[C@H](O)C[C@@H](O)C/C=C/C=C/[C@@H](O[C@H]2O[C@@H](CO)[C@H](O)[C@@H](O)[C@@H]2O)C/C=C/C=C\C(=O)O1` [MACROLACTIN R]: the IC50 against Peptide deformylase came to 61.5 µM. Besides, the MRC in the test with Staphylococcus aureus and in the test with Bacillus subtilis was 100 µg/mL each time. The MIC with Escherichia coli was determined as 100 µg/mL (≈ 177 µM).
`C[C@@H]1CCC/C=C/CCC(=O)C[C@@H](O)C/C=C\C=C\[C@@H](O[C@H]2O[C@@H](CO)[C@H](O)[C@@H](O)[C@@H]2O)C/C=C/C=C\C(=O)O1` [MACROLACTIN O] showed an IC50 against Peptide deformylase of 53.5 µM. For the same compound, the MRC in the test on Staphylococcus aureus and in the test on Bacillus subtilis was 100 µg/mL in each case. Moreover, the MIC in the test on Escherichia coli stood at 100 µg/mL (≈ 177 µM).
In the case of `CC[C@@H]1CCC/C=C/C=C/[C@H](O)C[C@@H](O)C/C=C\C=C\[C@@H](O[C@H]2O[C@@H](CO)[C@H](O)[C@@H](O)[C@@H]2O)C/C=C/C=C\C(=O)O1` [MACROLACTINN P], on Peptide deformylase, the IC50 was determined as 57.7 µM. The MRC in the test on Staphylococcus aureus and with Bacillus subtilis was 100 µg/mL each time. In the test on Escherichia coli, this compound yielded an MIC of 100 µg/mL (≈ 173 µM).

(Values after ChEMBL document CHEMBL1141303, “Macrolactins O-R, glycosylated 24-membered lactones from Bacillus sp. AH159-1” (J Nat Prod, 2007).)
